Test results: ChEMBL document CHEMBL2157870 (J Med Chem, 2012)
pEC50, pIC50: −log10 of the molar value. Converted amounts (≈) assume the structure as drawn.

Assays:
HEK293 = assay: Cytotoxicity against human HEK293 cells at 25 uM after 72 hrs by celltiter-glo assay; type: cell-based; details: hek293, 72 h
CYP2D6 [1] = molecular target: T1, CYP2D6 (Homo sapiens, UniProt P10635); assay: Inhibition of CYP2D6 in human liver microsomes at 1 uM after 20 mins by LC-MS/MS analysis relative to control; values are per cent of control
Mus musculus [2] = assay: Cmax in CD1 mouse at 200 mg/kg, po; type: ADME, organism-based; design: dose 200 mg/kg, route oral; details: in vivo
Outline: (§1)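 Female CD-1 mice, 8 weeks old, were given a single oral gavage dose as a suspension in 0.5% methylcellulose in sterile water. Blood was taken from three mice per time point (5 min–24 hr) into K3EDTA and processed to plasma. After acetonitrile protein precipitation, samples were analysed by LC-MS/MS with a warfarin internal standard. Noncompartmental analysis used linear-up/log-down trapezoidal AUC and at least three non-zero concentrations after Tmax.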

Mus musculus [3] = assay: Tmax in CD1 mouse at 20 mg/kg, po; type: ADME, organism-based; design: dose 20 mg/kg, route oral; details: in vivo; outline: as §1
BJ = assay: Cytotoxicity against human BJ cells at 25 uM after 72 hrs by celltiter-glo assay; type: cell-based
[4] = (§2) Apparent volume of distribution during terminal phase in CD1 mouse at 20 mg/kg, po; type: ADME, organism-based; design: dose 20 mg/kg, route oral; details: CD1, mouse, in vivo, read-out: Vz/F; outline: as §1
Plasmodium falciparum [5] = assay: Antimalarial activity against Plasmodium falciparum K1 after 72 hrs by MSF assay; type: functional, organism-based; details: K1, 72 h
Mus musculus [6] = assay: Tmax in CD1 mouse at 200 mg/kg, po; type: ADME, organism-based; design: dose 200 mg/kg, route oral; details: in vivo; outline: as §1
HepG2 = assay: Cytotoxicity against human HepG2 cells at 25 uM after 72 hrs by celltiter-glo assay; type: cell-based; details: hepg2, 72 h
[7] = Permeability of the compound at 10 uM at pH 7.4 by PAMPA; type: ADME; details: pH 7.4, 10 µM
Outline: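 PAMPA: diluted compound in system solution buffer at pH 7.4 was placed in the donor well over a GIT-lipid-painted membrane, with acceptor solution buffer in the acceptor well. The sandwich was stirred for 30 min with the aqueous boundary layer set to 40 μm. Triplicate.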

[8] = Solubility of the compound in PBS at 10 mM after 18 hrs by UV spectroscopic analysis; type: physicochemical
Plasmodium falciparum [9] = assay: Antimalarial activity against Plasmodium falciparum 3D7 after 72 hrs by MSF assay; type: functional, organism-based; details: 3D7, 72 h
Mus musculus [10] = assay: AUC (0 to infinity) in CD1 mouse at 20 mg/kg, po; type: ADME, organism-based, Plasma; design: time infinity, dose 20 mg/kg, route oral; details: in vivo; outline: as §1
Mus musculus [11] = assay: Cmax in CD1 mouse at 20 mg/kg, po; type: ADME, organism-based; design: dose 20 mg/kg, route oral; details: in vivo; outline: as §1
Raji = assay: Cytotoxicity against human Raji cells at 25 uM after 72 hrs by celltiter-glo assay; type: cell-based
Mus musculus [12] = assay: Cmax in CD1 mouse at 500 mg/kg, po; type: ADME, organism-based; design: dose 500 mg/kg, route oral; details: in vivo; outline: as §1
CYP2D6 [13] = molecular target: T1, CYP2D6; assay: Inhibition of CYP2D6 in human liver microsomes at 10 uM after 20 mins by LC-MS/MS analysis relative to control; values are per cent of control
[14] = Apparent volume of distribution during terminal phase in CD1 mouse at 200 mg/kg, po; type: ADME, organism-based; design: dose 200 mg/kg, route oral; details: in vivo, read-out: Vz/F; outline: as §1
Mus musculus [15] = assay: (§3) Apparent volume of distribution during terminal phase in CD1 mouse at 500 mg/kg, po; type: ADME, organism-based; design: dose 500 mg/kg, route oral; details: mouse, in vivo; outline: as §1
Mus musculus [16] = assay: AUC (0 to infinity) in CD1 mouse at 200 mg/kg, po; type: ADME, organism-based, Plasma; design: time infinity, dose 200 mg/kg, route oral; details: in vivo; outline: as §1
Mus musculus [17] = assay: AUC (0 to infinity) in CD1 mouse at 500 mg/kg, po; type: ADME, organism-based, Plasma; design: time infinity, dose 500 mg/kg, route oral; details: in vivo; outline: as §1
Mus musculus [18] = assay: Tmax in CD1 mouse at 500 mg/kg, po; type: ADME, organism-based; design: dose 500 mg/kg, route oral; details: in vivo; outline: as §1
[19] = molecular target: T2, ATP-sensitive inward rectifier potassium channel 11 (Homo sapiens, UniProt Q14654); assay: Inhibition of Kir6.2 by patch clamp assay
T2 sequence (Q14654 whole entry): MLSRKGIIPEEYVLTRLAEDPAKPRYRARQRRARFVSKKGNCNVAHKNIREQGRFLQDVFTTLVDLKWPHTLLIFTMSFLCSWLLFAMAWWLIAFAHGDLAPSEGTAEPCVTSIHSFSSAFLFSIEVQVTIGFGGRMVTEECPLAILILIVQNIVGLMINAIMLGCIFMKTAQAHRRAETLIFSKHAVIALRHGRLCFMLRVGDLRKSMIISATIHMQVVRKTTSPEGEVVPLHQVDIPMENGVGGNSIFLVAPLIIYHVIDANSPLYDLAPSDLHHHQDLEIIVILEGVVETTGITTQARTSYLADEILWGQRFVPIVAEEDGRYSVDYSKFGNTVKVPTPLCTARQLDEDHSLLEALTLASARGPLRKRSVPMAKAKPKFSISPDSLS

[20] = Intrinsic clearance in […] mouse liver microsomes at 2 mM; type: ADME, Microsome; details: read-out: CLH
[21] = molecular target: Voltage-gated inwardly rectifying potassium channel KCNH2 (Homo sapiens, UniProt Q12809); assay: Inhibition of human ERG by patch clamp assay
[22] = Intrinsic clearance in human liver microsomes at 2 mM; type: ADME, Microsome; details: read-out: CLH
Mus musculus [23] = assay: as §2; type: ADME, organism-based; design: dose 20 mg/kg, route oral; details: mouse, in vivo; outline: as §1
Plasmodium berghei [24] = assay: Antimalarial activity against Plasmodium berghei NK-65 infected in ICR mouse assessed as parasitemia level at 200 mg/kg, po administered day 3, 4 and 5 post infection measured on day 13 by Geimsa staining; type: functional
Outline: (§4)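 Female Swiss outbred ICR mice, 15–20 g, given 1 X 10^6 P. berghei NK-65 infected red cells from donor mice in plasma at day 0 (modified Thompson's test). Patent infection confirmed by tail blood smear on day 3. Oral single daily doses in 0.5% HEC on days 3, 4, 5. Vehicle controls. Survival recorded daily to day 30. Parasitemia from Giemsa thin films on days 3, 6, 13, 20, 27, counting ≥1000 cells.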

Plasmodium berghei [25] = assay: Antimalarial activity against Plasmodium berghei NK-65 infected in ICR mouse assessed as survival rate at 100 mg/kg, po administered day 3, 4 and 5 post infection; type: functional; outline: as §4
Plasmodium berghei [26] = assay: Antimalarial activity against Plasmodium berghei NK-65 infected in ICR mouse assessed as parasitemia level at 200 mg/kg, po administered day 3, 4 and 5 post infection measured on day 20 by Geimsa staining; type: functional; outline: as §4
Plasmodium berghei [27] = assay: Antimalarial activity against Plasmodium berghei NK-65 infected in ICR mouse assessed as parasitemia level at 200 mg/kg, po administered day 3, 4 and 5 post infection measured on day 6 by Geimsa staining; type: functional; outline: as §4
Plasmodium berghei [28] = assay: Antimalarial activity against Plasmodium berghei NK-65 infected in ICR mouse assessed as parasitemia level at 100 mg/kg, po administered day 3, 4 and 5 post infection measured on day 6 by Geimsa staining; type: functional; outline: as §4
[29] = as §3; type: ADME, organism-based; design: dose 500 mg/kg, route oral; details: CD1, mouse, in vivo, read-out: Vz/F; outline: as §1

T1 sequence (P10635 whole entry): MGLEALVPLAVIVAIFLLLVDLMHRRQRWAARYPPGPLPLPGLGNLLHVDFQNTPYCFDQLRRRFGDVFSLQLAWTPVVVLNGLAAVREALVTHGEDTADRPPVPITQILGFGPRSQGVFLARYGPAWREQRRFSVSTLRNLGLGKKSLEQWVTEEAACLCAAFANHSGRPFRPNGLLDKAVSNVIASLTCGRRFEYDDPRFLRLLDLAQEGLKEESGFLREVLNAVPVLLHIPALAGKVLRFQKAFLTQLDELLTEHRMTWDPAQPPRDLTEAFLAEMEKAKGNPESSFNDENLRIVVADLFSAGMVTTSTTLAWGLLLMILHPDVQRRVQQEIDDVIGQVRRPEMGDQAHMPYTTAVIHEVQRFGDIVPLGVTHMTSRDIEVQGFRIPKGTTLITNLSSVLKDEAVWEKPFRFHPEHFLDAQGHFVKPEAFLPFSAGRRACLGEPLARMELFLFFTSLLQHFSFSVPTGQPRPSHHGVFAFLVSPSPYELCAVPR
Voltage-gated inwardly rectifying potassium channel KCNH2, sequence (Q12809 whole entry): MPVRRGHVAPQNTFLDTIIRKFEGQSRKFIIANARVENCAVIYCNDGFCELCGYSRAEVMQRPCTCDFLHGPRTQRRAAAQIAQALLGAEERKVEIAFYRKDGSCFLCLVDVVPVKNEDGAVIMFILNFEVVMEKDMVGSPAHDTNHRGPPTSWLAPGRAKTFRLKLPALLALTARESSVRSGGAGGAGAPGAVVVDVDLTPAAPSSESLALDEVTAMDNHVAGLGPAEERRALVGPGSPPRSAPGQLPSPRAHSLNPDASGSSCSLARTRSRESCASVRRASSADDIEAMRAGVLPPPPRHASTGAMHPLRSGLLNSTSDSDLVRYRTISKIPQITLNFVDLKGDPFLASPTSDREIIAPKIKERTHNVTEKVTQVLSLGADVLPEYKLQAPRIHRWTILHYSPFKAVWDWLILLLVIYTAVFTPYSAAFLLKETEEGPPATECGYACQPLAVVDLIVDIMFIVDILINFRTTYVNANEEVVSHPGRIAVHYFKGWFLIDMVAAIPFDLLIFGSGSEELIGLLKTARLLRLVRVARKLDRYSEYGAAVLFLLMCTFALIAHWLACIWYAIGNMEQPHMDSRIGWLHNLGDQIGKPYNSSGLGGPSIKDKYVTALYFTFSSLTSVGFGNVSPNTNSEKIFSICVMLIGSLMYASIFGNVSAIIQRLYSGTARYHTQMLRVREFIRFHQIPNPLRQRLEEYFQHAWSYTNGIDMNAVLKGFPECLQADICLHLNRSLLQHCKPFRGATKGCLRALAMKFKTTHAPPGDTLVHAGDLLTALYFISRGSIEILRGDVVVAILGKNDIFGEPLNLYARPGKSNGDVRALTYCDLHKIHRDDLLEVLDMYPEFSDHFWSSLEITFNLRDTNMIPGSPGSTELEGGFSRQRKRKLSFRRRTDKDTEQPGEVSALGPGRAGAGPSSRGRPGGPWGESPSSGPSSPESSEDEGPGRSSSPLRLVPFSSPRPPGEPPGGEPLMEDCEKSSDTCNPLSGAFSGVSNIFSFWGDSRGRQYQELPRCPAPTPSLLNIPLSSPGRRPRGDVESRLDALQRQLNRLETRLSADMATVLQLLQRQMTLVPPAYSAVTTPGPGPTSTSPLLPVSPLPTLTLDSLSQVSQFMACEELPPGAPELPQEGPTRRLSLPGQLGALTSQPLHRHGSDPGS

| Compound | Activity (HEK293) | % activity remaining at 20 min, 1 µM (CYP2D6 [1]) [%] | Cmax (Mus musculus [2]) [nM] | Tmax (Mus musculus [3]) [h] | Activity (BJ) | Vd/F [4] [L/kg] | pEC50 (Plasmodium falciparum [5]) | EC90 (Plasmodium falciparum [5]) [nM] | Tmax (Mus musculus [6]) [h] | Activity (HepG2) | permeability ([7]; BLD = below limit of detection) | solubility at 18 h, 10000 µM [8] [µM] | EC90 (Plasmodium falciparum [9]) [nM] | AUC (Mus musculus [10]) [nM·h] | Cmax (Mus musculus [11]) [nM] | Activity (Raji) | % activity remaining at 20 min, 10 µM (CYP2D6 [13]) [%] | Vd/F [14] [L/kg] | AUC (Mus musculus [16]) [µM·h] | pIC50 [19] | other results |
| --- | --- | --- | --- | --- | --- | --- | --- | --- | --- | --- | --- | --- | --- | --- | --- | --- | --- | --- | --- | --- | --- |
| O=C(CCc1ccc(F)cc1)c1ccccc1OCC(O)CN1CCN(C(c2ccccc2)c2ccccc2)CC1 (configuration not stated) | Non-toxic | 83 | 1140 | 0.5 | Non-toxic | 370 | 7.00 | 210 | 1 | Non-toxic | BLD | 0.6 (≈ 0.332 µg/mL) | 450 | 298 | 92.4 | Non-toxic | 76 | 288 | 5.67 | – | pEC50 (Plasmodium falciparum [9]): 6.80; Cmax (Mus musculus [12]): 861 nM; Vz/F (Mus musculus [15]): 1758 L/kg; AUC (Mus musculus [17]): 4.08 µM·h; Tmax (Mus musculus [18]): 30 min |
| O=C(CCc1ccccc1)c1cc(F)ccc1OCC(O)CN1CCN(C(c2ccccc2)c2ccccc2)CC1 (configuration not stated) | Non-toxic | – | 908 | 1 | Non-toxic | – | – | 310 | 1 | Non-toxic | – | 0.2 (≈ 0.111 µg/mL) | 660 | – | 98.7 | Non-toxic | – | 276 | 6.17 | < 5.30 | permeability [7]: 0.8 ×10⁻⁶ cm/s; CLint scaled [20]: 34 mL/min/kg |
| Cc1ccc(N2CCN(CC(O)COc3ccccc3C(=O)CCc3ccccc3)CC2)cc1 (configuration not stated) | Non-toxic | 92 | 866 | 8 | Non-toxic | – | – | 640 | 0.5 | Non-toxic | BLD | 2.2 (≈ 1.01 µg/mL) | 1300 | – | 302 | Non-toxic | 71 | 272 | 6.49 | < 5.30 | pIC50 [21]: 5.37; CLint scaled [22]: 38 mL/min/kg |
| O=C(CCc1ccccc1)c1ccccc1OCC(O)CN1CCC(c2ccccc2)CC1 (configuration not stated) | Non-toxic | 78 | 1620 | 0.3 | Non-toxic | – | – | 240 | 0.5 | Non-toxic | – | 7.3 (≈ 3.24 µg/mL) | 750 | 224 | 69.6 | Non-toxic | 31 | 278 | 6.8 | < 5.30 | Vz/F (Mus musculus [23]): 1093.3 L/kg; Activity (Plasmodium berghei [24]): 28.4%; MST (Plasmodium berghei [25]): 9 days; permeability [7]: 490 ×10⁻⁶ cm/s; Activity (Plasmodium berghei [26]): 50.4%; Activity (Plasmodium berghei [27]): 44.5%; Cmax (Mus musculus [12]): 1750 nM; Activity (Plasmodium berghei [28]): 33.3%; Vd/F [29]: 623 L/kg; AUC (Mus musculus [17]): 15.3 µM·h; Tmax (Mus musculus [18]): 30 min |
| O=C(CCc1ccccc1)c1cc(F)ccc1OCC(O)CN1CCC(c2ccccc2)CC1 (configuration not stated) | Non-toxic | 73 | 481 | 1 | Non-toxic | 224 | 6.59 | 420 | 1 | Non-toxic | BLD | 0.2 (≈ 0.0923 µg/mL) | 2200 | 1600 | 434 | Non-toxic | 34 | 982 | 3.75 | – | pEC50 (Plasmodium falciparum [9]): 5.88 |
